Assay outcomes (PubChem BioAssay)
Jurkat viability = reduces viability or proliferation of Jurkat cells; Jurkat E6.1 viability, ATP luminescence, 48 h; inhibition, % at 4 µM; hit rate 1.2% among 56,000;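 active = inhibition above the mean inhibition of all tested compounds plus 3 SD, cut at about 28% in these data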
RORA act = activators of human nuclear receptor RORA; hit rate 1.5% among 65,000; P35398; CHO-K1 Gal4-RORA LBD luciferase reporter, luminescence; percent increase over mock-subtracted basal signal; activation, % at 10 µM;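 active = activation above the mean of all tested compounds plus 3 SD, cut at about 49% in these data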;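 also: 0% = DMSO-treated RORA cells and 100% = added signal equal to DMSO minus mock-transfected cells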
Target sequence (P35398 whole entry, looked up, the tested form may be a part): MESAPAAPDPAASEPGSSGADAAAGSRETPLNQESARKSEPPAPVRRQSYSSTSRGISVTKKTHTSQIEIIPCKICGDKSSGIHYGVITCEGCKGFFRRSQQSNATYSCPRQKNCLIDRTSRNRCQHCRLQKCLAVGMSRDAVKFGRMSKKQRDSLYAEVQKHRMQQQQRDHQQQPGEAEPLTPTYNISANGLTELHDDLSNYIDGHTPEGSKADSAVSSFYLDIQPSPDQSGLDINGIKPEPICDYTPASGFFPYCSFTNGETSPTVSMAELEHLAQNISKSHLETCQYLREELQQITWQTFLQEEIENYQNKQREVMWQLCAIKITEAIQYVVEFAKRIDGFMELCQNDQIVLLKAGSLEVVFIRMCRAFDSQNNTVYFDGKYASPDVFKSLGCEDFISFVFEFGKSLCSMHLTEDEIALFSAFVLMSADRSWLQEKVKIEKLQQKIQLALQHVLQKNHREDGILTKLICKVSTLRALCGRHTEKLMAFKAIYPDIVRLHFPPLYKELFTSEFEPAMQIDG
HEK293 NFkB inh = inhibitors of the PMA/ionomycin-induced NF-kB reporter in HEK293 cells. HEK-293 NF-kB luciferase reporter, luminescence. inhibition, % at 3 µM. hit rate 0.21% among 62,000. AID 465;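 active = inhibition above the mean of all tested compounds plus 3 SD, cut at about 40% in these data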;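 also: 0% = stimulated DMSO wells and 100% = 10 µM reference inhibitor 5653914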
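Material: HEK-293 cells with stable firefly luciferase reporter driven by four HIV NF-kB elements / Also added: PMA plus ionomycin mix as NF-kB-activating stimulus / Compound dosing: 3 µM once, 0.30% DMSO / Times: 1 h pretreatment, 16 h stimulation, 37 °C / Signal: luminescence / Evaluation: per-plate % inhibition versus controls / Benchmarks: DMSO and 10 µM reference inhibitor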
SF1 activator = activators of human nuclear receptor SF-1; CHO-K1 Gal4-SF-1 LBD luciferase reporter; % increase over DMSO SF-1-specific signal; hit rate 1.9% among 65,000; Q13285; AID 522; activation, % at 10 µM;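 active = activation above the mean activation of all tested compounds plus 3 SD, cut at about 50% in these data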
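System: CHO-K1 cells with Gal4–hSF-1 LBD chimera plus Gal4-driven luciferase; quantity: 4,000 CHO-K1 cells per well; compound: one dose, 10 µM compound, 1% DMSO; times: 20 h compound treatment, 37 °C; measured by: SteadyLite luciferase luminescence; read-out: percent activation versus DMSO; benchmarks: DMSO and mock-transfected background; replicates: one test per compound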
* hit, by the source's call; / = no result given. The list is not random: actives were taken first. Their share in the collection is about 3.9%.

SMILES	Jurkat viability	RORA act	HEK293 NFkB inh	SF1 activator
Cc1cccc(NC(=O)c2cc3ccccc3c(=O)o2)n1	-4	57*	-26	65*
c1ccc(-c2csc3nnc(SCc4ccc5c(c4)OCO5)n23)cc1	4	4	24	-5
c1csc(-c2nc3ccccc3[nH]2)c1	-3	43	-6	94*
CCOC(=O)N1CCC(NC(=O)c2ccc3c(c2)sc2nc(-c4ccc(OC)cc4)cn23)CC1	8	23	4	39
CC(=O)CC1OC(=O)C(Br)=C1NCc1ccccc1 (stereo unspecified)	49*	-63	10	-79
CC(=O)c1cc2c(cc1NC(=O)c1ccc(-n3nc(C)cc3C)cc1)OCO2	2	6	-10	-9
Cc1cccc(Nc2ncc3c(n2)CC(C)CC3=O)c1 (stereo unspecified)	-9	72*	-20	72*
COC(=O)c1ccc(NC(=O)c2ccc3c(c2)OCO3)cc1	-2	46	-28	53*
CCOc1ccccc1C(=O)N1CCN(c2cccc(Cl)c2)CC1	98*	-52	40*	-55
Cc1nn(C(=O)c2cccs2)c(N)c1-c1ccccc1	1	57*	-32	54*
c1ccc(CSc2ncn(-c3ccccc3)n2)cc1	-5	48	-38	81*
COc1ccc(C(O)C(CN2CCOCC2)c2ccccc2)cc1F (stereo unspecified)	-8	-4	10	9
COC(=O)c1cccc(C(=O)Nc2ccc(C)cc2)n1	4	23	-11	50*
CCOC(=O)c1[nH]c(C)c(C(=O)Nc2cc(Cl)ccc2C)c1C	88*	-4	28	-9
O=C(NCc1ccco1)Nc1ccc(Br)cc1Cl	4	57*	-4	60*
c1ccc(-c2nc3nc4ccccc4nc3n2Cc2ccco2)cc1	0	62*	-19	48
O=C(Nc1ccc2c(c1)OCO2)c1c(F)cccc1F	4	25	-26	58*
Cc1nc2c(cc(Oc3ccc(S(=O)(=O)N4CCOCC4)cn3)c3ccsc32)s1	4	35	2	53*
Cn1c(-c2ccc(Br)o2)nc2cc(Br)ccc21	4	39	-13	89*
COc1cccc(OCCCCSc2ncccn2)c1	-1	1	-2	-3
COC(=O)C(C)n1cnc2c(cnn2-c2ccc(Cl)cc2)c1=O (stereo unspecified)	3	47	-9	53*
O=C(CSc1nnc(-c2ccccc2)o1)OCc1ccccc1	-6	-12	-3	-4
COCCn1c(CN2CCN(c3ccccc3F)CC2)nc2c1c(=O)n(C)c(=O)n2C	-5	1	9	-6
O=C(NCCSc1ccccc1)c1ccccc1	1	31	-39	40
CN1CCN(c2ccc(Cl)cc2NS(=O)(=O)c2ccccc2Cl)CC1	-7	15	7	26
SMILES	Jurkat viability	RORA act	HEK293 NFkB inh	SF1 activator
CCCCN(C(=O)NC(=O)Nc1nc2ccc(OC)cc2s1)S(C)(=O)=O	/	-4	12	3
O=C(NCCCN1CCOCC1)c1cc2cc(Cl)cc(Cl)c2oc1=O	1	0	4	-6
CCCc1cc(=O)n2[nH]c(Cc3ccccc3)nc2n1	-17	0	8	8
CN(C(=O)c1cnccn1)c1nnc(-c2cnccn2)s1	0	6	22	-10
CCCN(CCC)CCNc1c(N2CCN(C(=O)OCC)CC2)c(=O)c1=O	-3	-3	13	-1
C=CCOC(=O)N1CCN(c2cccc(C(F)(F)F)c2)CC1	-1	16	9	-6
CCOC(=O)COn1c(=O)c(-c2ccco2)[n+]([O-])c2ccccc21	/	-9	/	-16
COc1ccc(C(=O)COC(=O)CCN=C2NS(=O)(=O)c3ccccc32)cc1OC	-8	-4	8	4
COC(=O)C1CCN(C(=O)COc2cc3sc(C)nc3c3sccc23)CC1	6	-10	19	-10
CCCCCn1c(SCc2cccc(C)c2)nc2c1c(=O)[nH]c(=O)n2C	-5	12	17	-21
Cc1ccc(S(=O)(=O)NC(CC(=O)NCC2CCCO2)c2ccco2)cc1 (stereo unspecified)	-3	20	9	6
COc1cccc(NC(=O)CCS(=O)(=O)c2cccs2)c1	1	25	14	14
O=C1c2oc3ccc(Cl)cc3c(=O)c2C(c2ccccn2)N1CCCN1CCOCC1 (stereo unspecified)	2	11	-1	11
O=S1(=O)C=C(Sc2nnc(-c3ccccc3)o2)c2ccccc21	101*	-80	12	-66
CCCCN(C)S(=O)(=O)c1ccc(C(=O)Nc2nnc(CSC)o2)cc1	53*	7	10	-5
COc1ccc(-c2nc3c(Br)c(N)c(Br)cc3o2)cc1	/	6	/	73*
COc1ccc2c(c1)C(C)=CC(C)(C)N2C(=O)CSc1nnc(-c2ccc(C)cc2)o1	-2	11	10	20
CN1CCN(c2ccc(NC(=O)c3ccc4c(c3)OCO4)cc2)CC1	0	27	-1	61*
O=S(=O)(Nc1ccc(-c2nc3cccnc3s2)cc1)c1cccs1	1	34	8	45
Cc1ccc2cc(CCNC(=O)c3ccco3)c(=O)[nH]c2c1C	4	51*	-33	63*
CCN(CCNC(=O)Nc1ccc(Cl)cc1)c1ccccc1	7	-9	11	6
Cc1ccc(C(=O)CSc2nnc(-c3ccco3)n2CC2CCCO2)cc1 (stereo unspecified)	-3	8	-2	-1
CN(Cc1ccccc1)S(=O)(=O)c1ccc(C(=O)Nc2nnc(C3CC3)o2)cc1	100*	7	6	-9
CC1(C)CC(=O)C(C=Nc2ccccc2)=C(O)C1	-3	6	-6	64*
Cc1nonc1OCCNC(=O)C12CC3CC(CC(C3)C1)C2	0	4	17	2
SMILES	Jurkat viability	RORA act	HEK293 NFkB inh	SF1 activator
CC(=O)NC(Cc1ccccc1C)C(=O)NC1CCN(c2c3c(nc4ncnn24)CCC3)CC1 (stereo unspecified)	3	6	4	-11
O=S1(=O)C=C(Sc2nc3ccccc3s2)c2ccccc21	102*	-88	46*	-93
CN(C(=O)c1ccccn1)c1nnc(-c2cnccn2)s1	-2	44	-4	70*
CCCC(=O)Nc1ccc2oc(-c3ccc(OC)c(Br)c3)nc2c1	-5	80*	-10	62*
c1c2c(cc3sc(N4CCCCC4)nc13)OCO2	11	-44	-39	-8
O=C(NC1CCCCC1)c1cc(-c2ccco2)on1	-3	18	-25	58*
Cc1cc2c(cc(C(=O)OCC(=O)NCc3cccs3)n2C(C)C)o1	64*	57*	33	12
CCOC(=O)C1=C(N)OC2=C(C(=O)CCC2)C1c1ccccc1OCC (stereo unspecified)	4	-13	2	1
O=C1CN(Cc2ccccc2)C(=NCc2ccco2)S1	6	0	16	-5
O=C(Cc1ccccc1)Nc1ccc2oc(-c3cccnc3)nc2c1	4	6	4	20
CCSc1nc2c(cnn2-c2ccc(C)c(C)c2)c(=O)[nH]1	-6	19	0	-10
